ChEMBL document CHEMBL1649446, “Comparative antipneumococcal activities of sulopenem and other drugs” (2009)
Converted amounts (≈) assume the structure as drawn.

Columns and labels:
Format in all cases: functional
Streptococcus pneumoniae [1] = experiment: Antimicrobial activity against penicillin-susceptible Streptococcus pneumoniae by agar dilution method
Streptococcus pneumoniae [2] = experiment: Antimicrobial activity against penicillin-intermediate Streptococcus pneumoniae by agar dilution method
Streptococcus pneumoniae [3] = experiment: Antimicrobial activity against penicillin-resistant Streptococcus pneumoniae by agar dilution method
Summary of the method: (§1)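 Agar dilution MIC on Mueller-Hinton agar with 5% sheep blood, inocula 10^4 CFU/spot; amoxicillin-clavulanate combined 1:2; S. pneumoniae ATCC 49619 quality control each run.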

Streptococcus pneumoniae [4] = experiment: Antimicrobial activity against penicillin-susceptible Streptococcus pneumoniae by agar dilution method in presence of beta-lactamase inhibitor clavulanic acid
Streptococcus pneumoniae [5] = experiment: Antimicrobial activity against penicillin-intermediate Streptococcus pneumoniae by agar dilution method in presence of beta-lactamase inhibitor clavulanic acid
Summary of the method: (§2)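 Agar dilution MIC on Mueller-Hinton agar with 5% sheep blood at 10^4 CFU/spot. Clavulanate combined with amoxicillin 1:2. Control S. pneumoniae ATCC 49619 included in each run. Penicillin categories: intermediate 0.125–1.0 μg/ml, resistant 2.0–16.0 μg/ml. MIC50/MIC90 taken across strain sets, including 45 drug-resistant serotype 19A isolates.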

Streptococcus pneumoniae [6] = experiment: Antimicrobial activity against penicillin-resistant Streptococcus pneumoniae by agar dilution method in presence of beta-lactamase inhibitor clavulanic acid; summary of the method: as §2
Streptococcus pneumoniae [7] = experiment: Antimicrobial activity against Streptococcus pneumoniae 19A by agar dilution method; summary of the method: as §1
Streptococcus pneumoniae [8] = experiment: Antimicrobial activity against Streptococcus pneumoniae 19A by agar dilution method in presence of beta-lactamase inhibitor clavulanic acid; summary of the method: as §2
Streptococcus pneumoniae [9] = experiment: Antimicrobial activity against Streptococcus pneumoniae 1 by time-kill analysis
Summary of the method: (§3)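 Time-kill in cation-adjusted Mueller-Hinton broth with 5% lysed horse blood; inocula 5 × 105 to 5 × 10^6 CFU/ml; drugs at MIC, 2× and 4× MIC; 35°C shaking water bath; viable counts at 0, 3, 6, 12 and 24 h. Bactericidal if ≥3 log10 CFU/ml (99.9%) reduction from original inoculum; 90% and 99% killing also scored.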

Streptococcus pneumoniae [10] = experiment: Antimicrobial activity against Streptococcus pneumoniae 2 by time-kill analysis
Summary of the method: as §3, with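 “12,” for “12 and”, “=” for “if”, “drop” for “reduction”, “90%/99%/99.9%” for “90% and 99%”, “scored per strain.” for “also scored.”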

Streptococcus pneumoniae [11] = experiment: Antimicrobial activity against Streptococcus pneumoniae 3 by time-kill analysis
Summary of the method: as §3, with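 “12,” for “12 and”, “=” for “if”, “drop” for “reduction”, “90%/99%/99.9%” for “90% and 99%”, “scored per strain.” for “also scored.”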

Streptococcus pneumoniae [12] = experiment: Antimicrobial activity against Streptococcus pneumoniae 4 by time-kill analysis
Summary of the method: as §3, with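 “12,” for “12 and”, “=” for “if”, “drop” for “reduction”, “90%/99%/99.9%” for “90% and 99%”, “scored per strain.” for “also scored.”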

Streptococcus pneumoniae [13] = experiment: Antimicrobial activity against Streptococcus pneumoniae 5 by time-kill analysis; summary of the method: as §3
Streptococcus pneumoniae [14] = experiment: Antimicrobial activity against Streptococcus pneumoniae 6 by time-kill analysis
Summary of the method: as §3, with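 “12,” for “12 and”, “=” for “if”, “drop” for “reduction”, “90%/99%/99.9%” for “90% and 99%”, “scored per strain.” for “also scored.”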

Streptococcus pneumoniae [15] = experiment: Antimicrobial activity against Streptococcus pneumoniae 7 by time-kill analysis
Summary of the method: as §3, with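 “12,” for “12 and”, “=” for “if”, “drop” for “reduction”, “90%/99%/99.9%” for “90% and 99%”, “scored per strain.” for “also scored.”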

Streptococcus pneumoniae [16] = experiment: Antimicrobial activity against Streptococcus pneumoniae 8 by time-kill analysis
Summary of the method: as §3, with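 “12,” for “12 and”, “=” for “if”, “drop” for “reduction”, “90%/99%/99.9%” for “90% and 99%”, “scored per strain.” for “also scored.”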

Streptococcus pneumoniae [17] = experiment: Antimicrobial activity against Streptococcus pneumoniae 9 by time-kill analysis; summary of the method: as §3
Streptococcus pneumoniae [18] = experiment: Antimicrobial activity against Streptococcus pneumoniae 10 by time-kill analysis
Summary of the method: as §3, with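 “12,” for “12 and”, “=” for “if”, “drop” for “reduction”, “90%/99%/99.9%” for “90% and 99%”, “scored per strain.” for “also scored.”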

Streptococcus pneumoniae [19] = experiment: Antimicrobial activity against Streptococcus pneumoniae 11 by time-kill analysis
Summary of the method: as §3, with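 “12,” for “12 and”, “=” for “if”, “drop” for “reduction”, “90%/99%/99.9%” for “90% and 99%”, “scored per strain.” for “also scored.”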

Streptococcus pneumoniae [20] = experiment: Antimicrobial activity against Streptococcus pneumoniae 12 by time-kill analysis
Summary of the method: as §3, with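 “12,” for “12 and”, “=” for “if”, “drop” for “reduction”, “90%/99%/99.9%” for “90% and 99%”, “scored per strain.” for “also scored.”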

Streptococcus pneumoniae [21] = experiment: Antimicrobial activity against Streptococcus pneumoniae isolate 24 by agar dilution method
Streptococcus pneumoniae [22] = experiment: Antimicrobial activity against Streptococcus pneumoniae isolate 33 by agar dilution method; summary of the method: as §1
Streptococcus pneumoniae [23] = experiment: Antimicrobial activity against Streptococcus pneumoniae isolate 37 by agar dilution method; summary of the method: as §1
Streptococcus pneumoniae [24] = experiment: Antimicrobial activity against Streptococcus pneumoniae isolate 1055 by agar dilution method
Streptococcus pneumoniae [25] = experiment: Antimicrobial activity against Streptococcus pneumoniae isolate 1146 by agar dilution method; summary of the method: as §1
Streptococcus pneumoniae [26] = experiment: Antimicrobial activity against Streptococcus pneumoniae isolate 1147 by agar dilution method; summary of the method: as §1
Streptococcus pneumoniae [27] = experiment: Antimicrobial activity against Streptococcus pneumoniae isolate 1384 by agar dilution method; summary of the method: as §1

## CC1(C)S[C@@H]2[C@H](NC(=O)[C@H](N)c3ccc(O)cc3)C(=O)N2[C@H]1C(=O)O [AMOXICILLIN]
Streptococcus pneumoniae [1]
  MIC50: 0.03 µg/mL (≈ 0.0821 µM)
  MIC90: 0.03 µg/mL (≈ 0.0821 µM)
Streptococcus pneumoniae [2]
  MIC50: 0.25 µg/mL (≈ 0.684 µM)
  MIC90: 1 µg/mL (≈ 2.74 µM)
Streptococcus pneumoniae [3]
  MIC50: 2 µg/mL (≈ 5.47 µM)
  MIC90: 8 µg/mL (≈ 21.9 µM)
Streptococcus pneumoniae [4]
  MIC50: 0.03 µg/mL
  MIC90: 0.03 µg/mL
Streptococcus pneumoniae [5]
  MIC50: 0.25 µg/mL
  MIC90: 1 µg/mL
Streptococcus pneumoniae [6]
  MIC50: 2 µg/mL
  MIC90: 4 µg/mL
Streptococcus pneumoniae [7]
  MIC50: 8 µg/mL (≈ 21.9 µM)
  MIC90: 8 µg/mL (≈ 21.9 µM)
Streptococcus pneumoniae [8]
  MIC50: 8 µg/mL
  MIC90: 8 µg/mL
Streptococcus pneumoniae [9]
  MIC: 0.03 µg/mL (≈ 0.0821 µM)
Streptococcus pneumoniae [10]
  MIC: 0.03 µg/mL (≈ 0.0821 µM)
Streptococcus pneumoniae [11]
  MIC: 0.5 µg/mL (≈ 1.37 µM)
Streptococcus pneumoniae [12]
  MIC: 2 µg/mL (≈ 5.47 µM)
Streptococcus pneumoniae [13]
  MIC: 8 µg/mL (≈ 21.9 µM)
Streptococcus pneumoniae [14]
  MIC: 0.25 µg/mL (≈ 0.684 µM)
Streptococcus pneumoniae [15]
  MIC: 2 µg/mL (≈ 5.47 µM)
Streptococcus pneumoniae [16]
  MIC: 2 µg/mL (≈ 5.47 µM)
Streptococcus pneumoniae [17]
  MIC: 0.25 µg/mL (≈ 0.684 µM)
Streptococcus pneumoniae [18]
  MIC: 0.06 µg/mL (≈ 0.164 µM)
Streptococcus pneumoniae [19]
  MIC: 2 µg/mL (≈ 5.47 µM)
Streptococcus pneumoniae [20]
  MIC: 1 µg/mL (≈ 2.74 µM)
Streptococcus pneumoniae [21]
  MIC: 2 µg/mL (≈ 5.47 µM)
Streptococcus pneumoniae [22]
  MIC: 2 µg/mL (≈ 5.47 µM)
Streptococcus pneumoniae [23]
  MIC: 2 µg/mL (≈ 5.47 µM)
Streptococcus pneumoniae [24]
  MIC: 4 µg/mL (≈ 10.9 µM)
Streptococcus pneumoniae [25]
  MIC: 4 µg/mL (≈ 10.9 µM)
Streptococcus pneumoniae [26]
  MIC: 4 µg/mL (≈ 10.9 µM)
Streptococcus pneumoniae [27]
  MIC: 4 µg/mL (≈ 10.9 µM)
